EBNA-1 inh: blocks EBNA-1 binding to DNA; EBNA-1 DNA binding, fluorescence polarization; inhibition, % at 14.8 µM; 300,000 compounds, 0.34% hits; in the data active means inhibition above about 28%
MLLE-PAM2 inh: blocks PAM2 peptide binding to the PABP1 MLLE domain. AID 588489. GST-MLLE / FITC-PAM2 fluorescence polarization. 360,000 compounds, 0.36% hits. P11940. inhibition, % at 20 µM; in the data active means inhibition above about 35%, passing the limit was not always enough;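 further: plate controls were DMSO wells with GST-MLLE for no effect and wells lacking GST-MLLE protein for full effect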
Target sequence (P11940 whole entry, looked up, the tested form may be a part): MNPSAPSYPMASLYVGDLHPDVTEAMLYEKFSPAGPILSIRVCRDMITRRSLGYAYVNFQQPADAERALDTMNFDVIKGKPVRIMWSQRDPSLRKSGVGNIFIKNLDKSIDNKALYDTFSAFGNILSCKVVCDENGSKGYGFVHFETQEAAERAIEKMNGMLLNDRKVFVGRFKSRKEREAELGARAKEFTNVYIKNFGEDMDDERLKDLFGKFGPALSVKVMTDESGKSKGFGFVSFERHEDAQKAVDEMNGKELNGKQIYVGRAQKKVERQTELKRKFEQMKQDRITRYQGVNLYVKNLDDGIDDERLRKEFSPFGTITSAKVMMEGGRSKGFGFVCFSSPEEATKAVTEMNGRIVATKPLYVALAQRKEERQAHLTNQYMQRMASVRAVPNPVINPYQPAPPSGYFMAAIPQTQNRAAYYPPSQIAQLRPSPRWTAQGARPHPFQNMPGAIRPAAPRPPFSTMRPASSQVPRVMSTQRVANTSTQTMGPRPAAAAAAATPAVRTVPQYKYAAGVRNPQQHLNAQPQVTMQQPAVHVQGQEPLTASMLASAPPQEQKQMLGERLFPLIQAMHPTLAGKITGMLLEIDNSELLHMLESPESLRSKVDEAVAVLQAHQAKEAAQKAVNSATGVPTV
PABP polyA inh: PABP-poly(A) binding inhibition | PABP-poly(A) RNA binding, fluorescence polarization | inhibition, % at 35 µM | 290,000 compounds, 1% hits | AID 2014;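 further: calls also rest on retests at 20 µM and on dose response follow-up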
ZTA DNA inh: counter-screen for EBNA-1 inhibitors: inhibitors of Epstein-Barr virus ZTA; P03206; ZTA-DNA binding, fluorescence polarization; inhibition, % at 11 µM; 320,000 compounds, 0.15% hits; in the data active means inhibition above about 33%
eIF4H inh: inhibitors of RNA binding by human eIF4H. inhibition, % at 35 µM. 290,000 compounds, 0.94% hits. Q15056. eIF4H fluorescence polarization binding assay. AID 2012;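 further: calls also rest on retests at 20 µM and on dose response follow-up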
HCV NS3 hel inh: blocks Hepatitis C virus NS3 helicase unwinding; NS3 helicase DNA unwinding, Cy5 molecular beacon fluorescence; inhibition, % at 10.9 µM; 290,000 compounds, 0.56% hits; AID 1800;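 active means inhibition above the mean of all tested compounds plus 3 SD, set per campaign, cut at about 35% in these data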;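 further: 0% = DMSO wells and 100% = thioflavine S control wells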
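Assay system – hepatitis C virus NS3 helicase domain fragment enzyme · Buffer or medium – MOPS pH 6.5, MgCl2, DTT, Tween20, BSA · Reagent – Cy5/quencher beacon DNA duplex and ATP to start · Compound – single 10.9 µM dose · Timing – 1 h at 25 °C · Technique – Cy5 beacon fluorescence read at start and 1 h · Measure – % inhibition of unwinding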
Starred values were filed as active, the others as inactive. A selection: hits, their analogues and other compounds. The true share with any hit is near 2.1%. Unless noted, how the calls were made is not given here.

Screening O=C1CSC(=S)N1/N=C/c1ccc(O)c(O)c1O returned EBNA-1 inh -3, MLLE-PAM2 inh 3, PABP polyA inh 74*, ZTA DNA inh 11, eIF4H inh 80* and HCV NS3 hel inh 35.
For CCn1c(CSc2nc3ccccc3[nH]2)nc2cc(C(=O)O)ccc21 the results were EBNA-1 inh 19, MLLE-PAM2 inh -34, PABP polyA inh 26, ZTA DNA inh 29, eIF4H inh 14 and HCV NS3 hel inh 3.
`O=C(Nc1ccc(N2CCOCC2)cc1)c1ccc2nc(-c3ccco3)c(-c3ccco3)nc2c1` gave EBNA-1 inh -14, MLLE-PAM2 inh 12, PABP polyA inh -2, ZTA DNA inh 1, eIF4H inh 15 and HCV NS3 hel inh 9.
`O=C(CSc1ncn(-c2ccccc2)n1)Nc1ccc2c(c1)OCO2` gave EBNA-1 inh 3, MLLE-PAM2 inh -102, PABP polyA inh 32, ZTA DNA inh 14, eIF4H inh -6 and HCV NS3 hel inh 1.
Screening COc1ccc2c(c1)-c1nc(/N=C/c3ccccc3O)sc1CC2 returned EBNA-1 inh -4, MLLE-PAM2 inh -39, PABP polyA inh -10, ZTA DNA inh 11, eIF4H inh 12 and HCV NS3 hel inh 10.
For NS(=O)(=O)c1ccc(NC(=S)Nc2ccc(S(=O)(=O)N3CCCC3)cc2)cc1 the results were EBNA-1 inh -5, MLLE-PAM2 inh 43*, PABP polyA inh 1, ZTA DNA inh 12, eIF4H inh 11 and HCV NS3 hel inh 2.
Screening N#Cc1c(C(F)(F)F)cc(-c2ccccc2)nc1SCC(=O)Nc1sc2c(c1C#N)CCC2 returned EBNA-1 inh 8, MLLE-PAM2 inh 0, PABP polyA inh 56*, ZTA DNA inh 12, eIF4H inh 72 and HCV NS3 hel inh 9.
C=CCN(C(=O)OC(C)(C)C)S(=O)(=O)NCc1ccccc1 was read as MLLE-PAM2 inh -12 and ZTA DNA inh -12.
CC(=O)N1CCc2c(sc(NC(=O)c3cccc(N4C(=O)CCC4=O)c3)c2C(N)=O)C1 was read as EBNA-1 inh 1, MLLE-PAM2 inh -48, PABP polyA inh 1.5*, ZTA DNA inh 1, eIF4H inh 57 and HCV NS3 hel inh 0.
`O=P(c1ccccc1)(c1ccccc1)c1cc(S(=O)(=O)O)ccc1O` gave MLLE-PAM2 inh -9, PABP polyA inh 30*, eIF4H inh 78* and HCV NS3 hel inh 5.
CN(/N=C/c1cccnc1)c1cnn(-c2ccc(F)c(Cl)c2)c(=O)c1Cl was read as EBNA-1 inh 1, MLLE-PAM2 inh 10, PABP polyA inh -15, ZTA DNA inh 8, eIF4H inh -46 and HCV NS3 hel inh 8.
Screening O=C(Nc1ccccc1)N1CCCC2CCCCC21 (stereo not given) returned EBNA-1 inh 11, MLLE-PAM2 inh 9, PABP polyA inh 0, ZTA DNA inh 7, eIF4H inh 5 and HCV NS3 hel inh -6.
For CCC(C)(C)n1nnnc1C(c1cc2ccc(OC)cc2[nH]c1=O)N1CCc2ccccc2C1 (stereo not given) the results were EBNA-1 inh -9, MLLE-PAM2 inh 72*, PABP polyA inh 12, ZTA DNA inh -7, eIF4H inh 0 and HCV NS3 hel inh -4.
`CCc1c(C)nc2cc(-c3ccc(Cl)cc3)[nH]n2c1=O` gave EBNA-1 inh 9, MLLE-PAM2 inh -3, PABP polyA inh 20, ZTA DNA inh 4, eIF4H inh -6 and HCV NS3 hel inh 7.
O=C(CSc1nnc2c(n1)[nH]c1ccccc12)Nc1ccc2c(c1)OCO2 was read as EBNA-1 inh 10, MLLE-PAM2 inh 37*, PABP polyA inh 0, ZTA DNA inh -2, eIF4H inh 10 and HCV NS3 hel inh -2.
Screening COc1cc2[nH]c3c(=O)n4c(nc3c2cc1OC)SCCC4 returned EBNA-1 inh 3, MLLE-PAM2 inh 6, PABP polyA inh -6, ZTA DNA inh 6, eIF4H inh -1 and HCV NS3 hel inh 7.
For Cc1ccc(-c2cc(-c3ccccc3Cl)c(C#N)c(N)n2)o1 the results were EBNA-1 inh -10, MLLE-PAM2 inh -16, PABP polyA inh 64*, ZTA DNA inh -8, eIF4H inh 66* and HCV NS3 hel inh 15.
`O=C(Cn1cc2c(n1)CCCC2)NCCCN1CCN(C2CCCCC2)CC1` gave EBNA-1 inh -3, MLLE-PAM2 inh 12, PABP polyA inh -2, ZTA DNA inh 8, eIF4H inh 5 and HCV NS3 hel inh 3.
`Cc1cccn2c(=O)c3cc(C(N)=S)c(=N)n(CCCOC(C)C)c3nc12` gave EBNA-1 inh -1, MLLE-PAM2 inh -33, PABP polyA inh 47, ZTA DNA inh -2, eIF4H inh 47 and HCV NS3 hel inh 7.
For Nc1ccc(S(=O)(=O)Nc2nc3ccccc3o2)cc1 the results were EBNA-1 inh -8, MLLE-PAM2 inh 11, PABP polyA inh 29*, ZTA DNA inh -3, eIF4H inh 55* and HCV NS3 hel inh 12.
COc1cccc(NC(=O)CN(C)C(=O)c2ccccc2Sc2ccccc2C#N)c1 was read as MLLE-PAM2 inh 27 and ZTA DNA inh -14.
For CCc1nc2sc3ccccc3c(=O)c2c(=O)n1Cc1ccco1 the results were EBNA-1 inh -1, MLLE-PAM2 inh 15, PABP polyA inh 68*, ZTA DNA inh -3, eIF4H inh 69* and HCV NS3 hel inh 22.
CCOc1ccc(Nc2nc(Cc3nnc(SCC(=O)O)o3)cs2)cc1 was read as EBNA-1 inh -2, MLLE-PAM2 inh -54, PABP polyA inh 62, ZTA DNA inh 0, eIF4H inh 48* and HCV NS3 hel inh 32.
`COc1ccc(N2CCN(C(=O)COC(=O)c3cccc(S(=O)(=O)Nc4cccc(C)c4)c3)CC2)cc1` gave EBNA-1 inh -14, MLLE-PAM2 inh -3 and ZTA DNA inh -4.
CCCCOc1ccc(C(=S)N2CCC(C(N)=O)CC2)cc1 was read as EBNA-1 inh 1, MLLE-PAM2 inh 9, PABP polyA inh 2, ZTA DNA inh 8, eIF4H inh -5 and HCV NS3 hel inh -2.
S=C(Nc1ccc(Br)cc1Cl)Nn1cnnc1 was read as EBNA-1 inh -1, MLLE-PAM2 inh 37*, PABP polyA inh 1, ZTA DNA inh -19, eIF4H inh -4 and HCV NS3 hel inh 1.
For CCCn1nc(C(=O)Nc2nnc(CC)s2)c2ccccc2c1=O the results were EBNA-1 inh 4, MLLE-PAM2 inh -11, PABP polyA inh -12, ZTA DNA inh -6, eIF4H inh -8 and HCV NS3 hel inh 0.
For CCOc1cc(-c2ccc(N)c(OCC)c2)ccc1N the results were EBNA-1 inh -2, MLLE-PAM2 inh 86, PABP polyA inh 104*, ZTA DNA inh -2, eIF4H inh inconclusive and HCV NS3 hel inh -9.
Screening CC(=O)N(/C=C1\SC(=S)N(c2ccccc2)C1=O)c1ccccc1 returned EBNA-1 inh 1, MLLE-PAM2 inh 9, PABP polyA inh -5, ZTA DNA inh -1, eIF4H inh -3 and HCV NS3 hel inh 15.

Screening results: PubChem BioAssay, several laboratories
